Assay [1] addresses Vascular endothelial growth factor receptor 2 (Homo sapiens, UniProt P35968). Put plainly: Inhibition of human vascular endothelial growth factor receptor 2.
The target in assay [2] is Cyclin-dependent kinase 1 (Homo sapiens, UniProt P06493). Nature of the assay: Inhibition of human cyclin-dependent kinase 1.
Assay [3] deals with Protein kinase C beta type (Homo sapiens, UniProt P05771). Nature of the assay: Inhibition of protein kinase C beta 2.
In the next assay the target is Casein kinase II (Homo sapiens, UniProt P19784+P67870+P68400). Nature of the assay: Inhibition of casein kinase II. In kind it is protein-complex assay.
Assay [4] deals with cAMP-dependent protein kinase (PKA) (Homo sapiens, UniProt P22694+P17612+P22612). Nature of the assay: Inhibition of protein kinase A. Format: protein assay.
Assay [5] addresses Cyclin-dependent kinase 4 (Homo sapiens, UniProt P11802). Put plainly: Inhibition of cyclin-dependent kinase 4.
The target in assay [6] is Mitogen-activated protein kinase 1 (Homo sapiens, UniProt P28482). Put plainly: Inhibition of mitogen activated protein kinase (ERK2).
In assay [7] the target is Fibroblast growth factor receptor 2 (Homo sapiens, UniProt P21802). Put plainly: Inhibition of fibroblast growth factor receptor 2.
For assay [8], the target named is Vascular endothelial growth factor receptor (Homo sapiens, UniProt P17948+P35916+P35968). Nature of the assay: Inhibition of VEGF-stimulated human umbilical vein endothelial cell proliferation. Format: functional, cell-based. In outline: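 HUVEC trypsinized and seeded in F-12K with 0.2% heat-inactivated FBS, stimulated with 2 ng/well VEGF with or without compound. BrdU added 24 h after VEGF, then incubated another 20-24 h. Incorporation read by BrdU cell-proliferation ELISA.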

A further assay concerns HeLa. Nature of the assay: Inhibitory concentration against Proliferation of HeLa cells (cervical adenocarcinoma). In kind it is functional, cell-based. As to conditions: Homo sapiens. The procedure, abridged: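 HeLa cells grown in MEM with 0.1 mM nonessential amino acids, 1 mM pyruvate, 2 mM L-glutamine and 10% FCS at 37 °C, 5% CO2. Seeded in scintillating microplates in complete medium and incubated 24 h. Compound added for 24 h, then 0.2 µCi methyl-[14C]thymidine per well for a further 24 h.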

Assay [9] concerns the target Protein kinase C gamma type (Homo sapiens, UniProt P05129). Nature of the assay: Inhibition of protein kinase C gamma.

By IC50 is commonly meant the concentration needed to halve the response being measured. A lower IC50 goes with higher potency.

Chain of Vascular endothelial growth factor receptor 2 (P35968 whole entry): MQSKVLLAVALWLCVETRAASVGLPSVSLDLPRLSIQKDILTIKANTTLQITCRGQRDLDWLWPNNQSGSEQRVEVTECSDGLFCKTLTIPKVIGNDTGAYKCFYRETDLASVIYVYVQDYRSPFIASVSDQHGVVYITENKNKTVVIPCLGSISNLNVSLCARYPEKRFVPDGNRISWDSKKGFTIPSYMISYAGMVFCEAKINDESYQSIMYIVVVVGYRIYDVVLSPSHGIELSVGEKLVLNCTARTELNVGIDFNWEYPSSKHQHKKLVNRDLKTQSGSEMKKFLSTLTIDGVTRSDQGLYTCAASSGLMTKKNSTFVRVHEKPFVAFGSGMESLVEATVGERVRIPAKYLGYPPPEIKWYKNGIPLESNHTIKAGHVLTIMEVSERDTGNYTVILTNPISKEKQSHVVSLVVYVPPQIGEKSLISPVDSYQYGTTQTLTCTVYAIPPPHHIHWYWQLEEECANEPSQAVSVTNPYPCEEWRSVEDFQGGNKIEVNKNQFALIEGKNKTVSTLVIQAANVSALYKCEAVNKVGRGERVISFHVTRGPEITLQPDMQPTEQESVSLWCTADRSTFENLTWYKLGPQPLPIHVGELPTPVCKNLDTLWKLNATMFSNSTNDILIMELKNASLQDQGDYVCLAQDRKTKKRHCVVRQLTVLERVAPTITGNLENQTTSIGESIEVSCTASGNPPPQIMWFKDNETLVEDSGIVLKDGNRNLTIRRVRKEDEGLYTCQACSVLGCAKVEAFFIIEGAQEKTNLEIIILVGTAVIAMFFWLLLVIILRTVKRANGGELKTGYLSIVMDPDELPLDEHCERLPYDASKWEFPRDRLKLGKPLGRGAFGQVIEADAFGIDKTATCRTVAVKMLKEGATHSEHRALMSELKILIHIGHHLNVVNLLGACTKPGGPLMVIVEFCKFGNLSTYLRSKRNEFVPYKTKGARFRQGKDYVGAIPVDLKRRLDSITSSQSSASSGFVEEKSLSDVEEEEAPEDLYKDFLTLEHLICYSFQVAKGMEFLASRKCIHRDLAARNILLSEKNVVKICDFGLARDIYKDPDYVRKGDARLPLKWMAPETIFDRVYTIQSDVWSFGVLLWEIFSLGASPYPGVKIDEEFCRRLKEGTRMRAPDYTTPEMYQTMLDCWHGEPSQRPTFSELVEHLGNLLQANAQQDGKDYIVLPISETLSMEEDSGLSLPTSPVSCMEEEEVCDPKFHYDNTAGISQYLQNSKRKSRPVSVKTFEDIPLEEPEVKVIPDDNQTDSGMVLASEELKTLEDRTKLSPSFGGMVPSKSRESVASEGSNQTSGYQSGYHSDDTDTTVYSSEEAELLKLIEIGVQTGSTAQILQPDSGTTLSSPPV
Chain of Cyclin-dependent kinase 1 (P06493 whole entry): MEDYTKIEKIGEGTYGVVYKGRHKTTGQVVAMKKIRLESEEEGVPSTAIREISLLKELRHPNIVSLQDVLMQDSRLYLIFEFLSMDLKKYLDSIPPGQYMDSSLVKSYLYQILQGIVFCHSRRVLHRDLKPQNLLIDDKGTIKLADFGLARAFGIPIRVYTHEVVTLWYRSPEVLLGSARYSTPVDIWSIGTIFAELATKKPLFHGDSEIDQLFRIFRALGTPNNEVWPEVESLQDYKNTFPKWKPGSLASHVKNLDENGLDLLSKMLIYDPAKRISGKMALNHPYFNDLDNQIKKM
Chain of Cyclin-dependent kinase 4 (P11802 whole entry): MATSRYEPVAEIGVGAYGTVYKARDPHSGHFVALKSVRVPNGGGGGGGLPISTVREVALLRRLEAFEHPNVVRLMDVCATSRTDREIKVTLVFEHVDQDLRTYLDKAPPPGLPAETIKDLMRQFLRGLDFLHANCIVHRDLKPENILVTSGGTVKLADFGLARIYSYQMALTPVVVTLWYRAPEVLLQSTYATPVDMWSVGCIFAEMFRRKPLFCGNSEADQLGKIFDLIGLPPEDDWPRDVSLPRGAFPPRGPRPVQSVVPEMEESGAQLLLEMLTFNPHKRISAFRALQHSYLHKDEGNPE
Chain of Mitogen-activated protein kinase 1 (P28482 whole entry): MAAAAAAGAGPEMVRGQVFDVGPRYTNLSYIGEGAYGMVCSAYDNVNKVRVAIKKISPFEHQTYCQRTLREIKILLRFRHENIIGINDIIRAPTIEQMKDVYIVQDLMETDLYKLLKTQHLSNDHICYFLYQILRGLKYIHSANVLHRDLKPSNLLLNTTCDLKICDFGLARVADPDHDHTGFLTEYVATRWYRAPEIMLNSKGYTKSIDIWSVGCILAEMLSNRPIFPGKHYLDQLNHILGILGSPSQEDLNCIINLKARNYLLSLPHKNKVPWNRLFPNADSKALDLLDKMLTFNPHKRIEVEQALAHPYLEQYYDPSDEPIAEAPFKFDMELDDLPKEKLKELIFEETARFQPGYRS
Chain of Protein kinase C beta type (P05771 whole entry): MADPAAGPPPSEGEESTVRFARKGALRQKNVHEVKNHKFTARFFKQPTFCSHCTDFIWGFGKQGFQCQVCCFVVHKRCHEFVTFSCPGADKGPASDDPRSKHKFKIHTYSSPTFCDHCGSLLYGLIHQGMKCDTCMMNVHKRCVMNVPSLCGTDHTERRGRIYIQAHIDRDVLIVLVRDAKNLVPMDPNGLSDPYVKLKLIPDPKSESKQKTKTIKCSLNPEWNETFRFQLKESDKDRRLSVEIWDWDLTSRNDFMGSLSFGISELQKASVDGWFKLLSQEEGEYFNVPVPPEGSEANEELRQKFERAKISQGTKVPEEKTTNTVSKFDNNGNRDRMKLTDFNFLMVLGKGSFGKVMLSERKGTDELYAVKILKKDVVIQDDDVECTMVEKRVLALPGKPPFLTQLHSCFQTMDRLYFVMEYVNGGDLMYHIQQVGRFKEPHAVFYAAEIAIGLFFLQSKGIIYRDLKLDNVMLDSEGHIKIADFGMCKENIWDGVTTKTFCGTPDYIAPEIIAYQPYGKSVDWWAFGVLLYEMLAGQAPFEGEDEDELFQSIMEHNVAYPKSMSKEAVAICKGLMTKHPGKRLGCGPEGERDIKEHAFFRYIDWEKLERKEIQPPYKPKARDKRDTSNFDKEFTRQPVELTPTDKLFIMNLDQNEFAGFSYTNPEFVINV
Chain of Fibroblast growth factor receptor 2 (P21802 whole entry): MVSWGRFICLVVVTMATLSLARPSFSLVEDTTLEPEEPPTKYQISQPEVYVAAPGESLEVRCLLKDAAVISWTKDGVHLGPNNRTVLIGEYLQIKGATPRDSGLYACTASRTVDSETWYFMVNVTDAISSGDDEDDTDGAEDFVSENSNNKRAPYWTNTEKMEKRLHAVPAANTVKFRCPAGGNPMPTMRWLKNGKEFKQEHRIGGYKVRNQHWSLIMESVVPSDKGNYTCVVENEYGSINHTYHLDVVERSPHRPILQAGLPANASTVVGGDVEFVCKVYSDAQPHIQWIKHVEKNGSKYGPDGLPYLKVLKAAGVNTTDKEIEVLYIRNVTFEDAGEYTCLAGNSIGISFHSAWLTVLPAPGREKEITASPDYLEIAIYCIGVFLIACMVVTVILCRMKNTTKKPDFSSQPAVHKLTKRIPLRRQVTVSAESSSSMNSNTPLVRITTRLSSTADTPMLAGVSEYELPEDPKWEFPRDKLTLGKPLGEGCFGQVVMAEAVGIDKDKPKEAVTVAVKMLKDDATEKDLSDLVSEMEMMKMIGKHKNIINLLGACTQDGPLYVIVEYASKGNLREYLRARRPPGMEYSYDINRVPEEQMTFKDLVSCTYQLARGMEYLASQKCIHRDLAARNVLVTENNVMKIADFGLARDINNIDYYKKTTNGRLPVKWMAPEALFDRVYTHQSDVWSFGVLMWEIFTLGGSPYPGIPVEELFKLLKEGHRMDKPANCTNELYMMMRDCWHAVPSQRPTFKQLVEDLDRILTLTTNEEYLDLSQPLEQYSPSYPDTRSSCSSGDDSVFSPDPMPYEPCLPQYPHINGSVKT

Turning to `OCCCNc1cccc(-c2cncc(Nc3cccc(Cl)c3)n2)n1`, the IC50 in assay [1] and in assay [2] was more than 10000 nM in each case.

Turning to `OCCCNc1cc(-c2cncc(Nc3cccc(Cl)c3)n2)ccn1`, the IC50 in [1] and in [2] was 500 nM each time.

Regarding `OCCCNc1cncc(-c2ncc(Nc3cccc(Cl)c3)cn2)c1`, the IC50 in [1] and in assay [2] was more than 10000 nM each time.

Turning to `OCCCNc1cncc(-c2cncc(Nc3cccc(Cl)c3)n2)c1`, the half-inhibitory concentration (IC50) in assay [3] is more than 10000 nM; against Casein kinase II, more than 10000 nM; in assay [4], more than 10000 nM; in assay [1], 84 nM; in assay [5] it was more than 10000 nM; in [6] it was more than 10000 nM. In addition, the IC50 in assay [7] is 210 nM; in [8] it was 5 nM; in the assay with HeLa, more than 10000 nM; in assay [9], more than 10000 nM.

As for `OCCCNc1ccc(-c2cncc(Nc3cccc(Cl)c3)n2)nc1`, the half-inhibitory concentration (IC50) in [1] and in [2] was more than 10000 nM in each case.

With `OCCCNc1cnccc1-c1cncc(Nc2cccc(Cl)c2)n1`, the IC50 in assay [1] was 761 nM; in [2] it was 2220 nM.

In the case of `OCCCNc1cncc(-c2cncc(Nc3cccc(Cl)c3)n2)n1`, the IC50 in assay [1] was 497 nM; in assay [2], more than 10000 nM.

In turn, `OCCCNc1cc(-c2ccnc(Nc3cccc(Cl)c3)n2)ccn1` registered an IC50 in [2] of 17 nM.

With `OCCCNc1cncc(-c2cc(Nc3cccc(Cl)c3)ncn2)c1`, the values for the IC50 in assay [1] and in [2] were more than 10000 nM and 2400 nM, respectively.

Regarding `OCCCNc1ncc(-c2cncc(Nc3cccc(Cl)c3)n2)s1`, the IC50 in assay [1] was 708 nM; in assay [2], 8080 nM.

Consider `OCCCNc1ncc(-c2cncc(Nc3cccc(Cl)c3)n2)o1`, for which the IC50 is 2110 nM in assay [1] and more than 10000 nM in assay [2].

In the case of `OCCCNc1cncc(-c2cnc(Nc3cccc(Cl)c3)cn2)c1`, the concentration for half-maximal inhibition (IC50) in assay [1] and in assay [2] was more than 10000 nM throughout.

In the case of `OCCCNc1ccc(-c2ncncc2Nc2cccc(Cl)c2)cn1`, the IC50 in assay [1] and in assay [2] was more than 10000 nM in each case.

For the origin of these results see ChEMBL document CHEMBL1142725, “Synthesis and discovery of pyrazine-pyridine biheteroaryl as a novel series of potent vascular endothelial growth factor receptor-2 inhibitors” (J Med Chem, 2005).
